Source: ChEMBL document CHEMBL3259749, “Design, synthesis and evaluation of novel 2,5,6-trisubstituted benzimidazoles targeting FtsZ as antitubercular agents” (Bioorg Med Chem, 2014)
Converted amounts (≈) assume the structure as drawn. The source made the active and inactive calls. The rule behind the calls is not given here.

Assays:
[1] = system: Mycobacterium tuberculosis; experiment: Antimycobacterial activity against Mycobacterium tuberculosis H37Rv assessed as growth inhibition at 1 ug/ml after 7 days incubation by Alamar Blue staining-based broth microdilution assay; format: functional; conditions: 168 h, read-out: GI
[2] = system: Mycobacterium tuberculosis; experiment: Antimycobacterial activity against Mycobacterium tuberculosis H37Rv assessed as growth inhibition after 7 days incubation by Alamar Blue staining-based broth microdilution assay; format: functional; conditions: 168 h
Outline: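 Mid-log Mtb H37Rv grown in 7H9 with 10% OADC and 0.05% Tween-80, added to 2-fold serial dilutions of DMSO-stocked compound at OD600 0.005. Incubated 6 days at 37 °C, then Alamar Blue added for a further 24 h at 37 °C. Colour change read by eye; MIC99 taken in triplicate.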

Vero = experiment: Cytotoxicity against African green monkey Vero cells […] by MTT assay; format: cell-based; conditions: Chlorocebus sabaeus
[3] = system: Mycobacterium tuberculosis; experiment: Inhibition of Mycobacterium tuberculosis FtsZ polymerization assessed as 90 degrees light scattering by fluorescence system
Outline: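 His-tagged Mtb-FtsZ at 15 μM, Ni-resin and size-exclusion purified, preincubated with DMSO-stocked compound for up to 300 s. Buffer was 50 mM MES pH 6.5, 100 mM KCl, 5 mM MgCl2. Polymerization started with 100 μM GTP. 90° light scattering recorded at 30 °C, excitation/emission 400 nm, for up to 30 min.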

[4] = Binding affinity to Mycobacterium tuberculosis FtsZ assessed as fluorescence intensity at emission maximum 427.9 nm
Outline: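 Fluorescence of compound held at 100 μM, titrated with His-tagged Mtb-FtsZ expressed in E. coli BL21(DE3). FtsZ was Ni-resin purified and dialysed into Tris storage buffer. Run in 50 mM MES, 100 mM KCl, 5 mM MgCl2, with no GTP. Excitation 316 nm, emission 427.9 nm. Kd obtained by fitting ΔF = (ΔFmax × L)/(Kd + L).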

[5] = system: Mycobacterium tuberculosis; experiment: Inhibition of Mycobacterium tuberculosis FtsZ polymerization assessed as reduction in length, density and aggregation of polymer at 40 to 80 uM by Transmission electron microscopy in presence of 25 uM GTP
Outline: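 Mtb-FtsZ at 5 μM, Ni-NTA purified, held 15 min on ice with ethanol-stocked compound in 50 mM MES pH 6.5, 5 mM MgCl2, 100 mM KCl. GTP added to 25 μM final, then 30 min at 37 °C. Sample diluted 2-fold, negatively stained with 1% uranyl acetate on carbon-coated grids, imaged at 80 kV at 23,000x and 49,000x.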

Row | Structure (SMILES) | inhibition of growth at 1 µg/mL [1] | MIC [2] | IC50 (Vero) | further results
1 | CCOc1cc2[nH]c(C3CCCCC3)nc2cc1NC(=O)c1ccc(C)cc1 | 65% |  |  | 
2 | Cc1ccc(C(=O)Nc2cc3nc(C4CCCCC4)[nH]c3cc2Sc2ccccc2)cc1 | 31% | 6.25 µg/mL (≈ 14.2 µM) | 6.25 µM | 
3 | CCCCSc1cc2[nH]c(C3CCCCC3)nc2cc1NC(=O)c1ccc(F)cc1F | 51% | 1.25 µg/mL (≈ 2.82 µM) | > 200 µM | 
4 | C=CCCC(=O)Nc1cc2nc(C3CCCCC3)[nH]c2cc1Oc1ccc(F)cc1 | 54% | 12.5 µg/mL (≈ 30.7 µM) | > 200 µM | 
5 | O=S(=O)(Nc1cc2nc(C3CCCCC3)[nH]c2cc1Sc1ccc(F)cc1)c1ccccc1 | 30% |  |  | 
6 | C=CCCC(=O)Nc1cc2nc(C3CCCCC3)[nH]c2cc1SCc1ccccc1 | 64% |  |  | 
7 | CCCCSc1cc2[nH]c(C3CCCCC3)nc2cc1NC(=O)CCc1ccccc1 | 33% |  |  | 
8 | Cc1ccc(C(=O)Nc2cc3nc(C4CCCCC4)[nH]c3cc2Oc2ccc(F)cc2)cc1 | 36% | 1.56 µg/mL (≈ 3.52 µM) | 26 µM | 
9 | CCCCSc1cc2[nH]c(C3CCCCC3)nc2cc1NS(=O)(=O)c1ccccc1 | 42% |  |  | 
10 | COc1ccc(C(=O)Nc2cc3nc(C4CCCCC4)[nH]c3cc2Oc2ccc(F)cc2)cc1 |  | 3.13 µg/mL (≈ 6.81 µM) | 40 µM | 
11 | CCCOC(=O)Nc1cc2nc(C3CCCCC3)[nH]c2cc1SCc1ccccc1 | 28% |  |  | 
12 | C=CCCC(=O)Nc1cc2nc(C3CCCCC3)[nH]c2cc1Sc1ccccc1 | 56% |  |  | 
13 | CCCCSc1cc2[nH]c(C3CCCCC3)nc2cc1NC(=O)c1ccc(C)cc1 | 53% |  | > 200 µM | 
14 | O=C(Nc1cc2nc(C3CCCCC3)[nH]c2cc1Oc1ccc(F)cc1)c1ccc(F)cc1F | 44% | 12.5 µg/mL (≈ 26.9 µM) | > 200 µM | inhibition [3]: Dose-dependent effect
15 | C=CCCC(=O)Nc1cc2nc(C3CCCCC3)[nH]c2cc1SCCCC | 52% |  |  | 
16 | CCCCOC(=O)Nc1cc2nc(C3CCCCC3)[nH]c2cc1Oc1ccc(F)cc1 |  | 0.63 µg/mL (≈ 1.48 µM) | 60 µM | Kd [4]: 1.32 µM; inhibition [3]: Dose-dependent effect; inhibition [5]: Active
17 | O=S(=O)(Nc1cc2nc(C3CCCCC3)[nH]c2cc1SCc1ccccc1)c1ccccc1 | 30% |  |  | 
18 | C=CCCC(=O)Nc1cc2nc(C3CCCCC3)[nH]c2cc1OCCCC | 28% |  |  | 
19 | CC(C)(C)c1ccc(C(=O)Nc2cc3nc(C4CCCCC4)[nH]c3cc2SCc2ccccc2)cc1 | 52% | 12.5 µg/mL (≈ 25.1 µM) | > 200 µM | 
20 | CCCCOC(=O)Nc1cc2nc(C3CCCCC3)[nH]c2cc1N1CCCC1 |  | 0.39 µg/mL (≈ 1.01 µM) |  | 
21 | CCCOC(=O)Nc1cc2nc(C3CCCCC3)[nH]c2cc1Sc1ccc(F)cc1 | 46% |  |  | 
22 | C=CCCC(=O)Nc1cc2nc(C3CCCCC3)[nH]c2cc1Sc1ccc(F)cc1 | 41% |  |  | 
23 | CCCCSc1cc2[nH]c(C3CCCCC3)nc2cc1NC(=O)c1ccc(C(C)(C)C)cc1 | 45% |  |  | 
24 | CC(C)(C)c1ccc(C(=O)Nc2cc3nc(C4CCCCC4)[nH]c3cc2Sc2ccccc2)cc1 | 42% |  |  | 
25 | CCN(CC)c1cc2[nH]c(C3CCCCC3)nc2cc1NC(=O)c1ccc(OC)cc1 |  | 3.1 µg/mL (≈ 7.37 µM) |  | 
26 | CCCCOC(=O)Nc1cc2nc(C3CCCCC3)[nH]c2cc1N(CC)CC |  | 0.78 µg/mL (≈ 2.02 µM) |  | 
27 | CCCCSc1cc2[nH]c(C3CCCCC3)nc2cc1NC(=O)OCCC | 38% | 1.25 µg/mL (≈ 3.21 µM) | 75 µM | 
